# XBP1 UPR activ – activators of adaptive XBP1 UPR arm, primary screen, cell-based, CHO-XBP1 luciferase reporter, luminescence, uHTS; 330,000 tested, 0.33% active; IRE1-XBP1 UPR activation; percent of tunicamycin response, DMSO as zero; AID 463104, 2010; activation, % at 20 µM;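 active means versus positive control, 20 µM dose yields 30% or more activation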;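 further: 100% = tunicamycin at 10 µg/mL and 0% = DMSO only wells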
#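 assay system = CHO-XBP1 luciferase reporter cells | amount = 1000 cells/well | buffer or medium = F12 plus 10% FBS | compound dosing = single point, 20 µM final compound, 1% DMSO | incubation = 16-18 h cell attachment at 37 °C, then 6 h compound exposure | detection = Steady-Glo luminescence read | controls = tunicamycin 10 µg/mL and vehicle-only wells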
# UPR CHOP act – activators of apoptotic CHOP UPR arm, primary screen, cell-based, CHO-CHOP luciferase reporter, luminescence, uHTS. UPR activation; percent of tunicamycin response over DMSO baseline. activation, % at 10 µM. 330,000 tested, 0.34% active. AID 449763, 2010;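 active means at 10 µM dose, activation of 40% or more, normalized to positive control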;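 further: 100% = tunicamycin at 10 µg/mL and 0% = DMSO alone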
#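 Test system: CHO CHOP reporter cells. Input: 500 CHO-CHOP cells per well. Medium: F12 with 10% FBS. Technique: luciferase luminescence. Measure: percent activation relative to tunicamycin control. Dosing: 10 µM compound, 0.5% DMSO. Timing: 16-18 h cell attachment, then 6 h compound exposure, 37 °C.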
# CTSL1 counter – Fasciola hepatica cathepsin L1 inhibitors, primary screen, counter-screen for PFM18AAP inhibitor project, biochemical, QFRET, fluorogenic peptide substrate; recombinant F. hepatica cathepsin L1, Z-Leu-Arg-MCA fluorescence; inhibition, % at 5.96 µM; 300,000 tested, 0.49% active;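 active means inhibition above the mean of all tested compounds plus 3 SD, set per screening campaign, cut at about 17% in these data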;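 further: 0% = plate median of test compound wells and 100% = 1 µM Z-Phe-Ala-diazomethylketone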
# UCH37 inh – inhibitors of human UCH37 deubiquitinase, primary screen, biochemical, Ub-AMC cleavage, fluorescence; Ubiquitin carboxyl-terminal hydrolase isozyme L5 (Homo sapiens), Q9Y5K5; purified proteasome/UCH37; inhibition, % (concentration not given with the values); 330,000 tested, 0.33% active;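 active means mean inhibition over replicate wells above about 20%, limit read from the data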;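 further: 0% = compound-free wells with enzyme and 100% = wells lacking proteasome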
# Target sequence (Q9Y5K5 whole entry, looked up): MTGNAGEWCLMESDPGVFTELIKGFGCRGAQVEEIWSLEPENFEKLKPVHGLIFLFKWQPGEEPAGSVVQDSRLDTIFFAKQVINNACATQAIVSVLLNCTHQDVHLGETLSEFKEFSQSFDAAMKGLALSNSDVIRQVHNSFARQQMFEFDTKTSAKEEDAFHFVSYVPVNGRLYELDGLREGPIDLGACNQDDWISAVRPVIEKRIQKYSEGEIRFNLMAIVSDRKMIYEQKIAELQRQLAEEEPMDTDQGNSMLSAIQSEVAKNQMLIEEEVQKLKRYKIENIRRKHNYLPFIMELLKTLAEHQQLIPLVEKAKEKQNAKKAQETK
#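 Material: human UCH37 enzyme supplied as purified proteasome complex. Measure: % inhibition of Ub-AMC cleavage fluorescence. Medium: pH 7.4 Tris-HCl (50 mM) with ovalbumin, ATP-MgCl2, DTT. Times: 30 min preincubation with enzyme, 25 min cleavage at room temperature. Detection: AMC fluorescence intensity at 355/460 nm.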
# CHOP inhibitor – inhibitors of CHOP promoter induction, primary screen, cell-based, unfolded protein response, luciferase reporter; CHO-K1 CHOP-promoter luciferase, tunicamycin-induced, 15-18 h; inhibition, % at 10 µM; 220,000 tested, 3.8% active; AID 2732, 2010;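 active means compounds that reduced the stress-induced luciferase reporter signal by more than about 70% of percent inhibition, limit read from the data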;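 further: 0% = tunicamycin plus vehicle and 100% = wells without tunicamycin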
# * hit, by the source's call; . = no result given. Many of the other results were omitted from the sample, so hits are more common in it than they were.
SMILES,XBP1 UPR activ,UPR CHOP act,CTSL1 counter,UCH37 inh,CHOP inhibitor
CCn1c(SCC(=O)NN=Cc2ccccc2OCC(=O)O)nnc1-c1ccc(Cl)cc1,.,.,.,4,.
COc1cc(-c2nc3ccc4ccccc4c3c3c2CCC3)ccc1O,1,3,12,-21,86*
CCn1ccnc1CN(C)Cc1cn(-c2ccc(C)cc2)nc1-c1cccc(C)c1,0,1,-2,-1,83*
CCN(CC)c1ccc(C=Nn2c(C)cc(C)cc2=O)cc1,.,.,.,-25,.
C=CCN1C(=O)/C(=C/c2ccc(N(C)C)cc2)S/C1=N\c1nnc(CC)s1,.,.,.,.,104*
CC(C)(C)C1CCC(=NNC(=S)Nc2cccnc2)CC1 (stereo not drawn),1,1,19*,1,12
CCOc1ccc(Nc2nc(Nc3ccc(O)cc3)nc(C)c2[N+](=O)[O-])cc1,-1,2,0,7,80*
Cc1ccccc1Nc1c(-c2ccccn2)nc2c(C)cccn12,4,1,1,4,-18
O=[N+]([O-])c1cc([N+](=O)[O-])c2cccnc2c1Oc1ccccc1O,.,.,2,9,86*
CCOc1cc(C=NNC(=O)c2cccnc2)ccc1OCC(=O)N(C)C,.,.,.,3,.
COc1ccc(OC)c(C=NNC(=O)c2ccc(N(C)S(=O)(=O)c3ccccc3)cc2)c1,.,.,.,-156,.
CC(=NO)C(=O)NCc1ccncc1,.,.,.,4,.
COc1cc(C=Nn2c(-c3n[nH]c4c3CCC4)n[nH]c2=S)cc(OC)c1O,.,.,.,2,.
CC(=NOCC(=O)OCC(=O)N(Cc1ccccc1)C(C)(C)C)c1ccc2c(c1)OCO2,.,.,.,3,.
O=C(COC(=O)CC12CC3CC(CC(C3)C1)C2)Nc1ncc(Cl)cc1Cl,-1,2,-8,4,77*
Cc1ccc(N2CCN(C(=O)c3ccccc3F)CC2)c(C)c1,1,0,-3,0,93*
COc1ccc(-c2ccc(-c3noc(-c4ccccc4)n3)c(OC)n2)cc1,0,-1,0,-306,-4
CC1=CC(=NOS(=O)(=O)c2ccccc2)C=CC1=O,.,.,.,0,.
CCOC(=O)N1CCN(C(=O)C(C)(C)Oc2ccc(Cl)cc2)CC1,3,0,-1,2,83*
O=C(CCl)Nc1ccc(N2CCCCCC2)cc1,9,14,21*,4,-44
CCCCCCCc1nc2c(=O)n(C)c3ccccc3c2o1,2,1,-1,-1,89*
N/C(=N\c1nc2ccccc2o1)NC(=O)c1ccccc1NC(=O)c1ccccc1,5,0,1,-40,38
COc1ccc(-c2cc(=O)c3ccccc3o2)cc1,2,5,8,-471,-4
CCCn1c(=O)c(C(=O)NN=Cc2ccccc2F)c(O)c2ccccc21,.,.,.,1,.
OC(CNCc1ccc(Cl)cc1)(c1ccccc1)c1ccc(F)cc1 (stereo not drawn),-1,-2,3,3,75*
SMILES,XBP1 UPR activ,UPR CHOP act,CTSL1 counter,UCH37 inh,CHOP inhibitor
CC(=O)Nc1ccc(S(=O)(=O)NN=Cc2ccc(C)s2)cc1,.,.,.,4,.
Cn1c(Cn2nnc3ccccc32)nnc1SCC(=O)N1c2ccccc2Sc2ccccc21,-1,-2,17*,3,10
CN(C)CC(=O)c1ccc(-c2ccccc2)cc1,-1,-1,-1,0,27
CCC(C(=O)OCC(=O)c1c(N)n(CC(C)C)c(=O)n(C)c1=O)c1ccccc1 (stereo not drawn),1,2,0,-1,.
Cc1ccc(NC(=O)c2sc(Cl)nc2-c2ccccc2)cc1,-5,-1,1,1,30
O=C(Nc1ccc(Cl)c([N+](=O)[O-])c1)Nc1nc2ccccc2s1,0,2,0,.,92*
Cc1cc(-c2onc(C)c2C(=O)N/N=C/c2ccccc2)no1,1,-1,4,.,11
O=C(CSc1nc2c(cnn2-c2ccccc2)c(=O)[nH]1)c1ccc(Cl)cc1,-2,-1,1,1,92*
CCn1c(SCC(=O)Nc2nc(-c3ccc(C)cc3)cs2)nnc1-c1ccccc1,0,0,2,3,40
O=c1cc(Nc2ccc3c(c2)OCCO3)[nH]c(=O)n1-c1ccc(Br)cc1,-1,3,-1,-3,21
COc1cccc(-c2nn(-c3ccccc3)cc2C(=O)OCC(=O)Nc2ncc(Cl)cc2Cl)c1,0,1,4,6,14
CC(=NNC(=O)c1cc(C)nc2ccc(C)cc12)c1ccncc1,.,.,.,5,.
Cc1cccc(OCC(=O)N/N=C/c2cn[nH]c2-c2ccc(Cl)c(Cl)c2)c1,1,2,0,.,80*
COc1cccc(C2=N/C(=C\N(C)C)C(=O)O2)c1,5,3,5,25*,-17
CC(C)(C)c1ccc(C(=O)NC(=S)Nc2nc3c(s2)CCCC3)cc1,-3,-2,3,5,-14
Cc1ccc(S(=O)(=O)Nc2ccc(Br)cc2C=Nn2cnnc2)cc1,.,.,.,3,.
N#CC(C#N)=NNc1ccc([N+](=O)[O-])cc1,0,3,24*,15,-10
COc1cc([N+](=O)[O-])ccc1NC(=O)Nc1nc2c(s1)CCCC2,2,0,-2,4,73*
CC(/C=C/C(=O)c1ccc(C)cc1)=C\c1ccccc1,-2,5,5,1,91*
Cc1ccc2nc(SCC(=O)N3c4ccccc4CC3C)c(C)cc2c1 (stereo not drawn),-2,-1,5,6,78*
Cc1[nH]n(-c2ccccc2)c(=O)c1C=NO,.,.,.,2,.
Cc1ccc(Nc2nc(=O)c3cc([N+](=O)[O-])ccc3s2)cc1,3,2,3,5,93*
CN(C)c1ccc(C=NNS(=O)(=O)c2ccc(Br)cc2)cc1,.,.,.,4,.
Cc1[nH]n(C(N)=S)c(=O)c1N=Nc1ccc([N+](=O)[O-])cc1Cl,-4,23,.,16,.
O=C(Nc1nnc(-c2ccc3c(c2)CCCC3)o1)c1ccc(Cl)cc1Cl,1,-1,6,-6,98*
NC(Cc1ccc([N+](=O)[O-])cc1)=NOC(=O)c1ccccc1F,.,.,.,2,.
Cc1ccnc(N/C=C(/NC(=O)c2ccccc2)C(=O)N/N=C\c2ccc(F)cc2)n1,1,-5,20*,.,0

# From PubChem BioAssay
